Measurements: ChEMBL document CHEMBL1128552, “8-Amino-3-benzyl-1,2,4-triazolo[4,3-a]pyrazines. Synthesis and anticonvulsant activity” (J Med Chem, 1995)

Tests used:
Rattus norvegicus [1] = test: The compound was tested for anticonvulsant activity against Maximal Electroshock-Induced Seizures(MES) in intraperitoneal administration.; type: functional; details: ip
Outline: (§1)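 Male Wistar rats (Charles River), maximal electroshock seizure test. Compounds given as solutions or fine dispersions in water or 0.5% methylcellulose; poorly soluble samples micronized. Initial screen at 25 mg/kg ip. ED50 is the dose protecting 50% against hind-limb extensor component, calculated by Miller–Tainter method. Either four doses with at least 12 animals each (with standard error), or three doses with six animals each.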

Rattus norvegicus [2] = test: The compound was tested for anticonvulsant activity against Maximal Electroshock-Induced Seizures(MES) in Wistar male rat, after peroral administration.; type: functional; details: po; outline: as §1
[3] = Lipophilicity was measured; type: physicochemical; details: octanol/water
[4] = Dissociation constant was measured; type: physicochemical

Structure (SMILES) | ED50 (Rattus norvegicus [1]) | ED50 (Rattus norvegicus [2]) | logP [3] | pKa [4]
Nc1nccn2c(Cc3ccccc3F)nnc12 | 9 mg/kg | 8 mg/kg |  | 
CNc1nccn2c(Cc3cccc(F)c3)nnc12 | 4 mg/kg | 20 mg/kg |  | 
CNc1nccn2c(Cc3ccccc3F)nnc12 | 5 mg/kg | 2.6 mg/kg | 1.56 | 4.02
Nc1nccn2c(Cc3ccc(F)cc3)nnc12 | > 25 mg/kg |  |  | 
CNc1nccn2c(Cc3ccc(F)cc3)nnc12 | 25 mg/kg |  |  | 
CNc1nccn2c(Cc3c(F)cccc3F)nnc12 | 2 mg/kg | 3 mg/kg |  | 
Nc1nccn2c(Cc3c(F)cccc3F)nnc12 | 4 mg/kg | 7 mg/kg |  | 
Nc1nccn2c(Cc3cc(F)ccc3F)nnc12 | 7 mg/kg | 20 mg/kg |  | 
CNc1nccn2c(Cc3cc(F)ccc3F)nnc12 | 4 mg/kg | 10 mg/kg |  | 
Nc1nccn2c(Cc3cccc(F)c3)nnc12 | > 25 mg/kg |  |  | 
CNc1nccn2c(Cc3ccccc3)nnc12 | 6 mg/kg | 16 mg/kg |  | 
Nc1ncnc2c1ncn2Cc1ccccc1F | 4.5 mg/kg | 12 mg/kg |  | 
CNc1ncnc2c1ncn2Cc1ccccc1F [BW-A78U] | 1.7 mg/kg | 2.5 mg/kg | 1.86 | 3.88
O=C1NC(=O)C(c2ccccc2)(c2ccccc2)N1 [PHENYTOIN] | 10 mg/kg | 20 mg/kg |  | 
